OX1R antag-1 – antagonists of human orexin 1 receptor (OX1R). Orexin/Hypocretin receptor type 1 (Homo sapiens), O43613. OX1R-expressing cells, FRET antagonist read-out. inhibition, % at 6.6 µM. hit rate 1.8% among 330,000. AID 485270, 2010; in the data active = inhibition mostly above about 38%, no sharp cut-off; inactive = mostly below about 40%;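 note: 0% = agonist challenge alone and 100% = reference antagonist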
TAAR1 antagonist – human TAAR1 antagonists, primary screen, Fluo-8 calcium fluorescence, CHO RD-HGA16 cells; Trace amine-associated receptor 1 (Homo sapiens), Q96RJ0; antagonist; inhibition, % at 3 µM; hit rate 1.5% among 360,000; AID 624466, 2012;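 active = inhibition above a per-plate cutoff, the mean inhibition of test compounds on that plate plus 3 SD, cut at about 49% in these data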;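 note: 0% = DMSO plus EC80 beta-PEA response and 100% = DMSO alone without agonist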
Target sequence (Q96RJ0 whole entry, looked up): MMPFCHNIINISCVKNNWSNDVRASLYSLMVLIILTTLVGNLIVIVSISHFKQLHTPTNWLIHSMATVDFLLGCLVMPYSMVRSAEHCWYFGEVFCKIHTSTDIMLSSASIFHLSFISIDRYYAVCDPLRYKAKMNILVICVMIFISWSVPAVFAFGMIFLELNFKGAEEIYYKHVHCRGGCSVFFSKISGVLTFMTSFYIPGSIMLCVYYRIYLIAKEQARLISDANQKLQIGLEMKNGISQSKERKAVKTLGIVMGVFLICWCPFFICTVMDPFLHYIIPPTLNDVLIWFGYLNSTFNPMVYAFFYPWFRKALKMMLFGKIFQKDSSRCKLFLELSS
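Material: RD-HGA16 CHO cells with stable hTAAR1 and Gα16; Dosing: single nominal final test compound concentration of 3 µM; Schedule: seeding 17-24 h prior, 75-min 37 °C, 30-min RT dye loading; Detection: kinetic Fluo-8 calcium fluorescence measurement; Measure: % inhibition from peak post-agonist over basal fluorescence ratio; Benchmarks: vehicle and agonist controls.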
OX1R antag-2 – OX1R (HCRTR1) antagonists, primary screen, fluorescence, CHO/OX1R cells, Fluo-8 calcium, orexin A; Orexin/Hypocretin receptor type 1 (Homo sapiens), O43613; AID 434989, 2010; Fluo-8 calcium fluorescence; hit rate 0.43% among 330,000; inhibition, % at 5 µM;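 active = inhibition above its plate's threshold, mean inhibition of all tested compounds on the plate plus 3 SD, cut at about 37% in these data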;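 note: 0% = orexin A challenge wells and 100% = SB-334867-A antagonist wells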
CHO parental Ca – ATP-evoked calcium signal inhibitors, parental CHO, primary screen, counter-screen for OX1R antagonist project, cell-based, fluorescence, Fluo-8 calcium dye | parental CHO-K1, ATP-induced calcium, Fluo-8 fluorescence | inhibition, % at 5.6 µM | hit rate 0.63% among 330,000 | AID 463079, 2010;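 active = inhibition above that plate's mean sample inhibition plus 3 SD, cut at about 26% in these data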;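 note: 0% = ATP-challenged DMSO wells and 100% = DMSO wells without ATP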
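Test system: parental CHO cells; detection: calcium-sensitive Fluo-8 fluorescence; evaluation: percent inhibition of calcium signal; also added: ATP as calcium-mobilizing challenge; repeats: one well per compound; control set: ATP-challenged DMSO wells low, unchallenged DMSO wells high; compound: single nominal dose of 5.6 µM per compound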
TAAR1 ag – human TAAR1 agonists, primary screen, Fluo-8 calcium fluorescence, CHO RD-HGA16 cells. Trace amine-associated receptor 1 (Homo sapiens), Q96RJ0. vehicle wells 0%, saturating PEA agonist 100%. activation, % at 3 µM. hit rate 0.99% among 360,000;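 active = activation above the mean activation of all test compounds in the run plus 3 SD, cut at about 38% in these data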
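Benchmarks: low control DMSO, high control PEA (EC100); System: CHO RD-HGA16 cells carrying human TAAR1 plus Gα16; Detection: Fluo-8 fluorescence, 5 s baseline then 140 s kinetic read; Schedule: 17-24 h plating, Fluo-8 75 min 37 °C, 30 min RT; Read-out basis: % activation from peak over basal fluorescence ratio, DMSO-to-PEA scaled.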
GalR3 antagonist – GalR3 antagonists in HEK293 cells, primary screen, cell-based, fluorescence readout; hit rate 0.44% among 360,000; Galanin receptor type 3 (Homo sapiens), O60755; HEK293 GalR3-CNG cAMP membrane potential fluorescence; galR3 body fused to GalR1 C-terminus; inhibition, % at 3 µM;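 active = inhibition above the screen-wide average plus 3 SD, cut at about 13% in these data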;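 note: forskolin and galanin both at EC90 stimulate the cells; cAMP rise reported by CNG channel membrane potential dye signal; 0% = forskolin plus galanin with DMSO and 100% = forskolin alone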
Target sequence (O60755 1-299 limits assumed): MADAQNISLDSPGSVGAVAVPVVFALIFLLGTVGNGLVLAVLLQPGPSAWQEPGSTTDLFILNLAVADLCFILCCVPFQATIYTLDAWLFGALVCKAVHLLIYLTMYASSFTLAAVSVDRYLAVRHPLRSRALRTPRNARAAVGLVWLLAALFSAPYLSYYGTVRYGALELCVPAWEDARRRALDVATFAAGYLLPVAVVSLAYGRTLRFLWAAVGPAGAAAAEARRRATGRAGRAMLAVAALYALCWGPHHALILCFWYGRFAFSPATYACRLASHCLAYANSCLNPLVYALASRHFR
TAAR1 ag confirm – human TAAR1 agonists, retest of hits, confirmation, Fluo-8 calcium fluorescence, CHO RD-HGA16 cells | shares compounds with TAAR1 ag | activation, % at 3 µM | scaled: DMSO 0%, maximal phenethylamine 100% | hit rate 82% among 2,400;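 active = activation above a cutoff set at the run's mean compound activation plus 3 SD, cut at about 39% in these data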
Ga16 ag counter – nonselective calcium mobilization agonists, CHO-Ga16 cells, counter-screen for hTAAR1 agonist project, cell-based, fluorescence, CHO-Ga16 parental line. shares compounds with TAAR1 ag. Fluo-8 calcium fluorescence; normalized to maximal ATP response, DMSO zero. activation, % at 3 µM. hit rate 50% among 2,400. AID 651787, 2012;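 active = activation above the run cutoff, the mean activation over all tested wells plus 3 SD, cut at about 12% in these data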;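 note: 0% = DMSO wells and 100% = maximal ATP response on the peak over basal ratio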
TAAR1 desens – TAAR1 desensitization by agonist hits, confirmation, counter-screen for TAAR1 agonist project, cell-based, fluorescence, tachyphylaxis. shares compounds with TAAR1 ag. CHO RD-HGA16 hTAAR1, Fluo-8 calcium, beta-PEA response inhibition. inhibition, % at 3 µM. hit rate 46% among 2,400. AID 651951, 2012;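 active = inhibition above the run cutoff, the mean inhibition of all test compounds plus 3 SD, cut at about 49% in these data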;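 note: beta-PEA stimulus applied at its EC80; loss of beta-PEA calcium signal after compound pretreatment read as receptor desensitization; 0% = DMSO with beta-PEA at EC80 and 100% = DMSO alone without agonist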
Ga16 antag count – inhibition of ATP-evoked calcium response in CHO-Ga16 cells, counter-screen for TAAR1 agonist project, cell-based, fluorescence; CHO-Ga16 ATP-induced calcium, Fluo-8 fluorescence; inhibition, % at 3 µM; shares compounds with TAAR1 ag; hit rate 39% among 2,400;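 active = inhibition above the plate's mean compound inhibition plus 3 SD, computed per plate, cut at about 22% in these data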;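 note: 0% = EC80 ATP with DMSO and 100% = DMSO wells without ATP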
Active calls of the source: *; . = no result given; + = active, no number. An excerpt weighted towards active compounds, which were near 4.3% of everything screened.

SMILES	OX1R antag-1	TAAR1 antagonist	OX1R antag-2	CHO parental Ca	TAAR1 ag	GalR3 antagonist	TAAR1 ag confirm	Ga16 ag counter	TAAR1 desens	Ga16 antag count
Cc1ccccc1Oc1ccc(Oc2ccccc2C)nn1	13.2	28.0	-4.8	2.3	60.1*	-4.0	-2.3	0.3	-10.3	-2.0
O=C1/C(=C\c2ccc(Br)o2)Cc2ccccc21	20.7	31.8	-19.7	-26.4	50.4*	-12.4	6.8	9.5	-11.8	-1.4
Cc1cccc(-c2noc(CCC(=O)NCCc3ccccc3)n2)c1	2.4	12.3	-7.8	-16.7	16.9	-10.8	.	.	.	.
CCOc1ccc(NS(=O)(=O)c2ccc(NC(=S)NC(=O)C(C)C)cc2)cc1	4.6	14.5	20.1	5.8	59.3*	-2.7	42.4*	20.4*	9.1	16.6
O=C(Nc1ccccc1F)c1coc(=O)c(Br)c1	29.6	-12.2	-5.1	-5.6	4.8	-0.8	.	.	.	.
ClC(/C=N/n1cnnc1)=C/c1ccccc1	1.6	-6.9	15.4	-1.7	76.1*	0.5	61.6*	30.2*	8.0	17.5
Cc1ccc(-n2nc3c(=O)n(CCCC(=O)NCCc4ccccc4)nc(C)c3c2C)cc1	9.5	-23.0	-29.2	-18.0	41.0*	1.1	36.2	5.0	-0.6	8.0
COc1ccc(CS(=O)(=O)CC(C)(O)c2ccc(Cl)cc2)cc1 (configuration not stated)	-1.5	3.5	-7.8	-19.5	-2.2	-9.5	.	.	.	.
COc1ccccc1N1CCN(Cc2cn[nH]c2-c2ccc(F)cc2)CC1	11.8	-0.5	-44.6	-40.7	121.5*	-3.1	122.8*	80.0*	48.0	5.7
O=Cc1ccc(-c2ccc(F)cc2)o1	3.4	-3.4	-8.2	2.0	3.5	-2.2	.	.	.	.
CNC(=O)c1ccsc1NC(=O)CCS(=O)(=O)c1ccccc1	7.4	-5.7	-8.6	2.2	0.9	1.8	.	.	.	.
CC1CCN(C(=O)Cn2c3ccccc3c3nc4n(c(=O)c32)CCCS4)CC1	26.3	-23.3	-20.0	-16.1	2.3	1.9	.	.	.	.
O=C(COC(=O)/C=C/c1cccc(C(F)(F)F)c1)NCc1cccs1	2.8	66.5*	8.5	36.1*	78.9*	-5.5	65.7*	43.9*	44.9	19.4
O=C(Nc1nc(OCCN2CCCC2=O)cnc1/C=C\c1ccccc1)c1cc2ccccc2s1	.	13.7	.	.	3.0	-9.0	.	.	.	.
Cc1cc(S(=O)(=O)Nc2cccc(Cl)c2)c(C)s1	18.3	11.8	-22.2	-3.6	40.2*	-5.6	60.1*	10.0	16.9	11.6
Cc1c(C(=O)NCc2ccc([N+](=O)[O-])cc2)sc(=O)n1Cc1ccc2c(c1)OCO2	.	74.3*	.	.	104.5*	-3.4	106.1*	62.7*	81.1*	48.7*
Cc1ccc(OCC(=O)Nc2ccc(S(=O)(=O)NC3=NCCCCC3)cc2)cc1	.	9.7	.	.	4.5	-3.5	.	.	.	.
O=c1[nH]c(-c2ccc(Cl)cc2)nc(=S)[nH]1	7.3	-6.2	-5.2	-3.3	6.3	-1.8	.	.	.	.
CCOP(=O)(OCC)c1ccc2ccc3ccccc3c(=O)c2c1	11.4	21.3	-19.2	-24.7	7.2	1.7	.	.	.	.
C=CCn1c(=O)[nH]c2nc3cc(N=CN(C)C)c(C)cc3nc2c1=O	73.2*	30.6	0.7	-0.5	90.0*	-3.1	13.2	45.2*	10.8	23.4*
CN(C)CCN1CCN(C2CN(Cc3cn(Cc4ccc(F)cc4)nn3)S(=O)(=O)C2)CC1 (configuration not stated)	.	-7.6	.	.	1.7	-4.2	.	.	.	.
CC(=O)c1cccc(NC(=O)c2ccc(C)c(S(=O)(=O)N3CCOCC3)c2)c1	26.9	7.6	-11.7	-14.9	3.3	-3.7	.	.	.	.
CCCCN(C)C1=CC2=CC(=C(C#N)C#N)CCC2CC1 (configuration not stated)	25.1	107.9*	106.3*	101.1*	992.4*	-5.0	762.6*	872.4*	106.3*	102.9*
Cc1ccc(NC(=O)COC(=O)c2ccc3c(c2)C(=O)N(CCc2ccccc2)C3=O)c(C)c1	8.8	13.7	-9.7	2.2	76.8*	3.7	63.7*	3.7	18.2	-2.3
CC(=O)c1ccc(N2CCC(c3cc(-c4ccc(Cl)cc4Cl)n[nH]3)CC2)c([N+](=O)[O-])c1	25.5	19.6	-27.8	21.2	36.3	-6.0	.	.	.	.
SMILES	OX1R antag-1	TAAR1 antagonist	OX1R antag-2	CHO parental Ca	TAAR1 ag	GalR3 antagonist	TAAR1 ag confirm	Ga16 ag counter	TAAR1 desens	Ga16 antag count
CCOC(=O)C1CCCN(C(=O)Cc2ccc(C)cc2)C1 (configuration not stated)	16.7	9.9	-10.2	-9.5	4.6	-2.3	.	.	.	.
O=C(NC(=S)Nc1ccc(C(=O)N2CCOCC2)cc1)c1ccc([N+](=O)[O-])cc1	15.0	17.9	-7.4	-1.8	3.1	-6.1	.	.	.	.
N#C/C(=C\c1ccccn1)c1nc2ccccc2s1	11.7	75.0*	57.1*	44.5*	71.7*	-2.8	19.1	29.2*	41.5	52.9*
COc1cccc(C(=O)N[C@H](C(=O)N2CCC[C@H]2C(=O)NCCc2ccccc2Cl)c2ccccc2)c1	.	52.2*	.	.	56.3*	-5.1	91.3*	2.8	83.9*	17.1
CCCCN(C)CCC(=O)Nc1ccc2c(c1)CCC2	10.7	9.2	-43.2	-3.5	44.2*	-3.6	69.1*	1.3	15.6	-0.7
O=C(NCCS(=O)(=O)N1CCN(c2ccc(F)cc2)CC1)C12CC3CC(CC(C3)C1)C2	20.1	-1.9	-37.0	5.9	2.3	-0.2	.	.	.	.
